Measurements taken from publication PMC6872935 (Nature materials, 2019).

Key:
HCT116 tumor [1] = assay: Anti-tumor treatment response; format: in vivo, NU/J nude mice; conditions: 0.1 mmol/kg i.v., Q3D×8, n=4 mice
How it was run: (§1)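 At 50–100 mm³, mice were randomised into three groups (n=4). Groups received i.v. 0.1 mmol/kg test compound, parent drug or PBS, all in 1% DMSO, every 3 days (Q3D×8). Caliper volume = (smallest dimension)² × largest × 0.5. Day-33 volumes were expressed relative to PBS.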

[2] = Mouse body weight during treatment; format: in vivo, NU/J nude mice; conditions: 0.1 mmol/kg i.v., Q3D×8, n=4 mice
How it was run: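 Female NU/J nude mice, 6-8 weeks old, carried s.c. xenografts of 1×10⁶ HCT116 (left flank) and 1×10⁶ LoVo (right flank) cells. Repeated i.v. dosing (QD3×8) began after tumor cell injection, with a PBS control group. Body weight was recorded over time and reported as mean±SD, n=4 mice.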

HCT116 tumor [3] = assay: In vivo CEST MRI of tumor xenograft; parameters: species or system NU/J nude mice; conditions: 0.2 mmol/kg i.v.; no significant difference between HCT116 and LoVo tumors
How it was run: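 Female NU/J nude mice bore s.c. HCT116 (left flank) and LoVo (right flank) xenografts, 1×10⁶ cells each. At 100–200 mm³, mice received i.v. 0.2 mmol/kg test compound or parent drug in PBS with 1% DMSO. Serial CEST MRI over 24 h at 11.7 T used RARE, TR/TE 5,000/3.7 ms, B₁ 3.6 μT, t_sat 4 s, and offsets ±7.4–12.6 ppm. The 0 h MTR_asym was subtracted; n=4 mice.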

HCT116 cells [4] = assay: Cell viability, acridine orange/propidium iodide counting; format: cell-based, human; conditions: 48 h incubation
LoVo tumor = assay: Anti-tumor treatment response; format: in vivo, NU/J nude mice; conditions: 0.1 mmol/kg i.v., Q3D×8, n=4 mice
How it was run: as §1

HCT116 cells [5] = assay: CEST MRI of incubated cells; format: cell-based, human; conditions: 500 μM, 3 h; for CEST signal, fold less compared to Olsa-RVRR: after subtracting values of non-treated cells; for OlsaCEST signal, fold larger compared to free olsalazine: in vitro
[6] = In vitro CEST MRI of solutions; format: physicochemical; conditions: 11.7 T, 37 °C
How it was run: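 Compound (0.625–10 mM) was dissolved in 10 mM PBS and titrated with 3 M HCl/NaOH to pH 5.0–8.0. Samples in 1 mm capillaries were held at 37 °C at 11.7 T. RARE CEST used TR/TE 6,000/5 ms, B₁ 3.6 μT, and offsets −12 to 12 ppm in 0.3 ppm steps. B₀ was WASSR-corrected. MTR_asym was computed from ±Δω signals over S₀; exchange rate came from QUESP across saturation powers.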

[7] = tested on: DNA methyltransferase (DNMT); assay: DNMT activity/inhibition assay kit on nuclear extracts of treated cells; format: cell-based, human; conditions: HCT116 cells, 500 μM for 3 h, measured 48 h later, n=3
How it was run: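 5×10⁶ HCT116 cells were incubated 3 h at 37 °C with or without 500 μM test compound, washed three times and cultured in fresh McCoy's 5A. After 48 h, nuclear proteins were extracted with a kit and quantified by Bradford assay. DNMT activity was measured with an activity/inhibition kit using 8 μg nuclear protein per well.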

[8] = Ex vivo CEST MRI of organs; format: in vivo, NU/J nude mice; conditions: 0.2 mmol/kg i.v.; 2 h p.i. for Olsa-RVRR, 0.5 h p.i. for olsalazine; n=4 mice
How it was run: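 Female nude mice carried s.c. HCT116 (left flank) and LoVo (right flank) xenografts of 100-200 mm³. They received 0.2 mmol/kg test compound i.v. in PBS with 1% DMSO and were killed at 2 h or 30 min. Major organs were placed in PBS in a sealed well plate for CEST imaging. Signal was computed as MTR_asym, expressed relative to muscle; mean±SD, n=4.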

HCT116 cells [9] = assay: 3D-SIM super-resolution fluorescence imaging of cells; format: cell-based, human; conditions: 8 μM, 3 h
How it was run: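 Cells were exposed for 3 h to 8 μM test compound or free Alexa 488, PBS-washed, fixed 10 min in 4% paraformaldehyde and mounted in DAPI-containing medium. Super-resolution images were acquired with simultaneous 405 nm (DAPI) and 488 nm (Alexa 488) excitation. Experiments were repeated three times.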

LoVo cells = assay: 3D-SIM super-resolution fluorescence imaging of cells; format: cell-based, human; conditions: 8 μM, 3 h
How it was run: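 Cells were incubated 3 h with 8 μM Alexa-conjugated test probe or free Alexa 488 dye, then washed three times with PBS. They were fixed in 4% paraformaldehyde for 10 min, washed again and mounted with DAPI-containing medium. 3D-SIM used 405 nm (DAPI) and 488 nm (Alexa 488) excitation. Experiments were repeated three times.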

HCT116 and LoVo tumors = assay: 3D-SIM imaging of resected tumors; format: in vivo, NU/J nude mouse; conditions: 50 nmol i.v., tumors resected at 2 h post-injection
How it was run: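 Female NU/J nude mice, 6-8 weeks old, carried s.c. xenografts of 1×10⁶ HCT116 and 1×10⁶ LoVo cells. Each received 50 nmol of test compound or free Alexa 488 i.v.; tumors were resected at 2 h. Tissue was formalin-fixed overnight, cryoprotected overnight in 30% w/v sucrose at 4 °C, OCT-embedded, cut at 10 μm and DAPI-mounted. Imaging used 405/488 nm excitation.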

furin = furin (Homo sapiens, UniProt P09958); assay: Furin-controlled condensation in solution followed by HPLC; format: biochemical; conditions: 25 μM, 250 μM GSH + 0.5 nmol U-1 furin, 12 h, 37 °C
Sequence of furin (P09958 108-595 limits assumed): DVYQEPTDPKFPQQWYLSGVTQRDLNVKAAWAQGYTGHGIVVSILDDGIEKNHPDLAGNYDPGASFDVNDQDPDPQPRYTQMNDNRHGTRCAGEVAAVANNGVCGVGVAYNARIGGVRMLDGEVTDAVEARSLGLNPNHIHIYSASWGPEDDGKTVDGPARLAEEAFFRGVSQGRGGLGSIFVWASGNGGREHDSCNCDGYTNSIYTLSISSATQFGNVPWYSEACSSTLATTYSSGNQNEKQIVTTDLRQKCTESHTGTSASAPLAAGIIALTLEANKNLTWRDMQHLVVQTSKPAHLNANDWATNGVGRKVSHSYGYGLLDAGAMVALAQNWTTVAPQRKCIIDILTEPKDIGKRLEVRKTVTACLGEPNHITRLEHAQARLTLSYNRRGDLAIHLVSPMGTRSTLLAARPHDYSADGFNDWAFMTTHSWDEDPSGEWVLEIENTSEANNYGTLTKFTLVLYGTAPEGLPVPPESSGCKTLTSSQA
How it was run: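 25 μM test compound was incubated with 250 μM GSH at 37 °C, pH 7.4. Reduction alone ran 2 h; with 0.5 nmol U⁻¹ furin added, incubation ran 12 h. Reduced, cleaved and condensed products were followed by HPLC. Conversion to dimer was tracked as a function of time.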

[10] = TEM and DLS of nanoparticle formation; format: physicochemical; conditions: 250 μM GSH + 0.5 nmol U-1 furin, 12 h, furin buffer
How it was run: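 25 μM test compound was incubated 12 h in furin buffer with 250 μM GSH and 0.5 nmol U⁻¹ furin. The resulting particles were examined by TEM, and their size distribution was measured by DLS.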

Compound: O=C(O)c1cc(/N=N/c2ccc(O)c(C(=O)O)c2)ccc1O [olsalazine]
- average tumor volume at day 33 compared to PBS control group set at 100% (HCT116 tumor [1]): ~ 88%
- body weight [2]: did not show any significant differences in body weight
- maximum OlsaCEST intensity in tumors at 0.5 h p.i. (HCT116 tumor [3]): ~ 1.8%
- dose to obtain a toxic effect comparable to Olsa-RVRR at 125 μM (HCT116 cells [4]): 2.5 mM
- fold dose increase needed versus Olsa-RVRR for comparable toxic effect (HCT116 cells [4]): 20 fold
- average tumor volume at day 33 compared to PBS control group set at 100% (LoVo tumor): 86%
- OlsaCEST signal versus non-incubated cells (HCT116 cells [5]; p>0.05): no significant difference between free olsalazine-incubated cells and non-incubated cells
- CEST peak offset from the water proton signal ([6]; 10 mM in PBS): ~ 9.8 ppm
- proton exchange rate (kex) ([6]; 10 mM, pH 7.4, QUESP method): 697 Hz
- DNMT inhibition [7]: no significant DNMT inhibition
- organ distribution of OlsaCEST signal ex vivo [8]: both tumor sites showed comparable CEST signals

Compound: Ac-Arg-Val-Arg-Arg-Cys(StBu)-Lys(Alexa 488)-2-cyanobenzothiazole [Alexa-RVRR]
- intracellular green fluorescence (3D-SIM) (HCT116 cells [9]): clustering of green fluorescent nanoparticles
- intracellular green fluorescence (3D-SIM) (LoVo cells): much less
- green fluorescent nanoparticles in tumors (3D-SIM) (HCT116 and LoVo tumors): much higher quantity of green fluorescent nanoparticles

Compound: Ac-Arg-Val-Arg-Arg-Cys(StBu)-Lys(olsalazine) [CTR2]
- furin cleavage of the reduced compound (furin): cleaved to cleaved CTR2 without condensation
- CEST signal, fold less compared to Olsa-RVRR (HCT116 cells [5]): 5.2 fold
- OlsaCEST signal, fold larger compared to free olsalazine (HCT116 cells [5]): 2.3 fold
- nanoparticle formation with GSH and furin (TEM) [10]: no nanoparticles were formed
- DNMT inhibition [7]: no significant DNMT inhibition

Compound: RKRCRV [CTR1]
- furin cleavage of the reduced compound (furin): could not be further cleaved
- CEST signal, fold less compared to Olsa-RVRR (HCT116 cells [5]): 4.4 fold
- OlsaCEST signal, fold larger compared to free olsalazine (HCT116 cells [5]): 2.8 fold
- nanoparticle formation with GSH and furin (TEM) [10]: no nanoparticles were formed
- DNMT inhibition [7]: no significant DNMT inhibition
